Reference: PMC11929782 (Scientific Reports, 2025)
Ends that are not written are not given here.

Legend:
[1] = patients, long-term studies; cited from earlier work
IL17F = target: T1, IL17F (Homo sapiens, UniProt Q96PD4); assay: ELISA binding assay, IL17F; conditions: read at 450 nm
T1 sequence (Q96PD4 31-163): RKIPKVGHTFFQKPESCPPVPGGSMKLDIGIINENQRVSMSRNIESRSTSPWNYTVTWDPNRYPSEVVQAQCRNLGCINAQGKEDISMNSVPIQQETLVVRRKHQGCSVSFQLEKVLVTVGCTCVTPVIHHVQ

IL17A = IL17A (Homo sapiens, UniProt Q16552); assay: ELISA binding assay, IL17A; conditions: read at 450 nm
IL17RC = target: T2, IL17RC (Homo sapiens, UniProt Q8NAC3); assay: ELISA binding assay, IL17RC; conditions: read at 450 nm
T2 sequence (Q8NAC3 21-791): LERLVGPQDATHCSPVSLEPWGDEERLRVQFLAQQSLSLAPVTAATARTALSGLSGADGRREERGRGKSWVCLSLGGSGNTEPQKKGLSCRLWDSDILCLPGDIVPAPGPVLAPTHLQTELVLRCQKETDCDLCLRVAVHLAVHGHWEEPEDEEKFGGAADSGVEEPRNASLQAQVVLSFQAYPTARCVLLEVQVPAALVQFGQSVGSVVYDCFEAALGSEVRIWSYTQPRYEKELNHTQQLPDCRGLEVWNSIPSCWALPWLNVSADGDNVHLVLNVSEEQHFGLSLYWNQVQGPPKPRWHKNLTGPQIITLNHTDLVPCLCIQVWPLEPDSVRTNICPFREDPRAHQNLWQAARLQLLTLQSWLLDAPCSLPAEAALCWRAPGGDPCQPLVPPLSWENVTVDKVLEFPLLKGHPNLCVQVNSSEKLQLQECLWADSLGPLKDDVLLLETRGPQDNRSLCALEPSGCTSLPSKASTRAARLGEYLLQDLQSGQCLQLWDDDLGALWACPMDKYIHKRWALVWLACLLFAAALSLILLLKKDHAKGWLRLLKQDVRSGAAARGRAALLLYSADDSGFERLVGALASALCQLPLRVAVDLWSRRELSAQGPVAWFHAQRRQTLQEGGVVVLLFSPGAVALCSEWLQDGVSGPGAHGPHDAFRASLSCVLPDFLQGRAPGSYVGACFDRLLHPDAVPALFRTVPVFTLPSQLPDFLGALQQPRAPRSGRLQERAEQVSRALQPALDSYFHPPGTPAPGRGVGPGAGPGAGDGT

THP-1 cells = assay: Cytotoxicity, CCK-8 assay; format: cell-based, human; conditions: THP-1, normal and IL17RA-deficient cells, varying concentrations, 24 h
Outline: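 THP-1 cells were cultured in RPMI1640 (0.05 mM β-mercaptoethanol, 10% FBS). They were made into M1 macrophages with 100 ng/ml PMA for 120 h, then 1 µg/ml LPS plus 20 ng/ml IFNγ for 24 h. IL17RA was knocked down by siRNA, with cells harvested at 48 h. Normal and knockdown cells (1 × 10⁴ cells/ml) received test compound at varied concentrations for 24 h. CCK-8 for 4 h; A450. Mean ± SEM, ≥3 independent experiments.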

RAW264.7 cells = assay: Cytotoxicity, CCK-8 assay; format: cell-based, murine; conditions: RAW264.7, normal and IL17RA-deficient cells, varying concentrations, 24 h
Outline: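 RAW264.7 cells were cultured in RPMI1640 (0.05 mM β-mercaptoethanol, 10% FBS) and polarized to M1 with 1 µg/ml LPS plus 20 ng/ml IFNγ for 24 h. IL17RA was knocked down by siRNA transfection, with cells harvested at 48 h. Normal and knockdown cells (1 × 10⁴ cells/ml) were treated 24 h with varied test compound concentrations. CCK-8 was added for 4 h, then absorbance read at 450 nm. Mean ± SEM, ≥3 independent experiments.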

HaCaT cells = assay: Cytotoxicity, CCK-8 assay; format: cell-based, human; conditions: normal and IL17RA-deficient cells, varying concentrations, 24 h
Outline: (§1)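 HaCaT and NIH3T3 cells were grown in DMEM with 10% FBS at 37 °C and 5% CO2. IL17RA was knocked down with siRNA and Lipofectamine 2000, and cells were harvested 48 h post-transfection. Normal and knockdown cells were seeded at 1 × 10⁴ cells/ml and exposed to a range of test compound concentrations for 24 h. CCK-8 was added for 4 h and absorbance read at 450 nm. Mean ± SEM, ≥3 independent experiments.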

NIH3T3 cells = assay: Cytotoxicity, CCK-8 assay; format: cell-based, murine; conditions: NIH3T3, normal and IL17RA-deficient cells, varying concentrations, 24 h
Outline: as §1

Human IL17RA protein [2] = target: T3, Human IL17RA protein (human, UniProt Q96F46 33-320); assay: SPR
Human IL17RA protein [3] = target: T3, Human IL17RA protein; assay: MST

IL17A, sequence (Q16552 24-155, species assumed): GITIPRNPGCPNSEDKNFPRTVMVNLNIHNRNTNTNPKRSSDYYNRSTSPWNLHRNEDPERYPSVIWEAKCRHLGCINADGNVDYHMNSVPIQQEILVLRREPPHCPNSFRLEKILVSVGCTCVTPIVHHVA

Molecule: Ixekizumab
- Immunogenicity [1]: variable immunogenicity

Molecule: ASPVIYHL-NH2 [AL-8(0)]
- EC50 for binding to IL17F (IL17F): no measurable
- EC50 for binding to IL17A (IL17A): no measurable
- EC50 for binding to IL17RC (IL17RC): no measurable
- Cytotoxicity (cell viability, CCK-8) (THP-1 cells): not directly cytotoxic
- Cytotoxicity (cell viability, CCK-8) (RAW264.7 cells): not directly cytotoxic
- Cytotoxicity (cell viability, CCK-8) (HaCaT cells): not directly cytotoxic
- Cytotoxicity (cell viability, CCK-8) (NIH3T3 cells): not directly cytotoxic

Molecule: Secukinumab
- ADA incidence rate [1]: < 1%

B1: AL-8(0) (peptide)
peptide: ASPVIYHL-NH2
- Kd (Human IL17RA protein [2]): 83 nM
- Kd (Human IL17RA protein [3]): 89 nM
